Assay results as given in publication PMC3663483 (Nature, 2012).

Columns and labels:
GFP-labelled PC3 cells = experiment: Real-time imaging of cell migration; format: cell-based, human; conditions: starting at 6 h of treatment
How it was run: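 GFP-labelled PC3 cells were plated on poly-D-lysine-coated chamber slides and left to adhere for 24 h. Wells were then scratch-wounded. Wide-field fluorescence time-lapse was run under CO2 and temperature control, with DIC and GFP frames every 2 min. Cell centroids were tracked manually to give xy paths, velocity and distance. Analysis covered hours 3–4 and 6–7 of treatment, with 34 cells per condition and ANOVA.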

[1] = tested on: 4EBP1 and p70S6K1/2 phosphorylation; experiment: Preclinical trial in Pten L/L mice: mTOR effector phosphorylation; format: in vivo, mouse; conditions: INK128 1 mg/kg or RAD001 10 mg/kg daily gavage
How it was run: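 Nine- and twelve-month-old PtenL/L mice were dosed daily by oral gavage, with vehicle 5% […], 15% NMP, 80% water. Whole prostates were removed, microdissected, frozen in liquid nitrogen and pulverised. Protein lysates were immunoblotted with antibodies to phospho-4EBP1 T37/46, 4EBP1, phospho-p70S6K T389, phospho-rpS6 S240/244 and rpS6.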

[2] = tested on: Pten^L/L prostate cancer mouse model; format: in vivo; conditions: Pten L/L mice; for apoptosis in prostate / cell proliferation in prostate: INK128 1 mg/kg or RAD001 10 mg/kg daily gavage
How it was run: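 PtenL/L mice aged nine or twelve months were given daily oral gavage; vehicle was 5% polyvinylpropyline, 15% NMP, 80% water. Body weight was taken every 3 days for toxicity. In the 28-day study, prostates were MRI-imaged at 14 T on days 0 and 28. Prostates and lymph nodes were formalin-fixed and cut as 5 μm paraffin sections. Nodes were stained for CK8 and androgen receptor, and metastasis areas were measured.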

[3] = tested on: multiple cancer cell lines; experiment: Apoptosis analysis; format: cell-based, human
How it was run: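 LNCaP and A498 cells, after treatment, were labelled with Annexin V-FITC and propidium iodide per kit instructions. Annexin/PI staining was acquired by flow cytometry to score apoptotic cells.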

[4] = tested on: mTOR effectors 4EBP1, p70S6K1/2 and AKT; experiment: Western blot of downstream mTOR effectors in PC3 cells; format: cell-based, human; conditions: PP242 2.5 μM, rapamycin 50 nM, 3-h treatment
[5] = tested on: PC3 human prostate cancer cells; experiment: Ribosome profiling of PC3 cells; format: cell-based; conditions: 3 h, rapamycin 50 nM
[6] = tested on: Jurkat lymphoid cell line; conditions: cited from earlier work

Row | Structure (SMILES) | cancer cell migration (GFP-labelled PC3 cells) | 4EBP1 and p70S6K1/2 phosphorylation [1] | decrease in prostatic intraepithelial neoplasia (PIN) lesions ([2]; INK128 1 mg/kg daily gavage) [%] | prostate cancer volume ([2]; INK128 1 mg/kg daily gavage, MRI day 0 and day 28) | apoptosis in prostate [2] | cell proliferation in prostate [2] | programmed cell death [3] | regression of PIN lesions ([2]; RAD001 10 mg/kg daily gavage) | activity of downstream mTOR effectors 4EBP1, p70S6K1/2 and AKT [4] | effect on gene expression by ribosome profiling [5] | sensitivity to rapamycin treatment [6]
1 | CC(C)n1nc(-c2ccc3oc(N)nc3c2)c2c(N)ncnc21 [INK128] | inhibits cancer cell migration | completely restored to wild-type levels | 50 | marked reduction | tenfold increase | decreased proliferation | induced programmed cell death |  |  |  | 
2 | CO[C@H]1C[C@@H]2CC[C@@H](C)[C@@](O)(O2)C(=O)C(=O)N2CCCC[C@H]2C(=O)O[C@H]([C@H](C)C[C@@H]2CC[C@@H](OCCO)[C@H](OC)C2)CC(=O)[C@H](C)/C=C(\C)[C@@H](O)[C@@H](OC)C(=O)[C@H](C)C[C@H](C)/C=C/C=C/C=C/1C [RAD001] |  | only decreased p70S6K1/2 phosphorylation levels |  |  | no significant effect | limited decrease |  | only partial regression |  |  | 
3 | CO[C@H]1C[C@@H]2CC[C@@H](C)[C@@](O)(O2)C(=O)C(=O)N2CCCC[C@H]2C(=O)O[C@H]([C@H](C)C[C@@H]2CC[C@@H](O)[C@H](OC)C2)CC(=O)[C@H](C)/C=C(\C)[C@@H](O)[C@@H](OC)C(=O)[C@H](C)C[C@H](C)/C=C/C=C/C=C/1C [rapamycin] |  |  |  |  |  |  |  |  | only blocks p70S6K1/2 activity | did not markedly affect gene expression | particularly sensitive
